Source: PubChem (several laboratories)
NadD block – blocks S. aureus nicotinate mononucleotide adenylyltransferase; AID 602399; 360,000 compounds, 0.78% hits; purified NadD enzyme, colorimetric absorbance read-out; inhibition, % at 20 µM; in the data active = inhibition above about 26%
SENP1 inh – inhibitors of human SENP1 SUMO protease catalytic domain; Q9P0U3; recombinant SENP1 catalytic domain, CyPet-SUMO1-YPet FRET cleavage; inhibition, % at 10 µM; 360,000 compounds, 0.21% hits;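 active = inhibition at least 30% at 10 µM, raw YFP signal under a set limit, fluorescence ratio 0.5 to 1.5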;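 note: 0% = enzyme with DMSO and 100% = no enzyme wells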
Target sequence (Q9P0U3 419-644 limits assumed): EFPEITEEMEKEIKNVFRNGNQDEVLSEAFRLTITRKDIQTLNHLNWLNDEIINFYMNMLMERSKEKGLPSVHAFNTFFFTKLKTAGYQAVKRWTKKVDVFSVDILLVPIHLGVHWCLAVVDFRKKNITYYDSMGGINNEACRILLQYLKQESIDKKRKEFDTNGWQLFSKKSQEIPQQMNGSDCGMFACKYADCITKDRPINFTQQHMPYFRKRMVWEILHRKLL
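Test system: human SENP1 catalytic domain; medium: Tris pH 8 buffer plus EDTA, NaCl, BME, BSA, NP40, catalase; incubation: 50 min reaction at room temperature; technique: FRET, CFP and YFP emission; controls: no-enzyme low control and enzyme-plus-DMSO high control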
NR3A LBD binder – modulators (binders) of human NR3A ligand-binding domain | NR3A LBD differential scanning fluorimetry, Tm shift; 0% = protein alone, 100% = glycine-bound protein | Tm shift relative to glycine control, % at 25 µM | 340,000 compounds, 2.5% hits | AID 1259313;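 active = melting temperature shift of at least 10% of the positive control shift, at one fixed dose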
ATG4B inhibitor – ATG4B (human) cysteine protease inhibition; Q9Y4P1; ATG4B cleavage of LC3-PLA2, NBD-HPC fluorescence, 1 h; inhibition, % at 8.33 µM; 340,000 compounds, 0.51% hits; in the data active = inhibition above about 40%
UCH37 inh – inhibitors of human deubiquitinating enzyme UCH37; Q9Y5K5; inhibition, % (no concentration beside the values); purified proteasome/UCH37, Ub-AMC cleavage fluorescence; 330,000 compounds, 0.33% hits; AID 588478;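 active = mean inhibition over replicate wells above about 20%, limit read from the data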;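 note: 0% = compound-free wells with enzyme and 100% = wells lacking proteasome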
Target sequence (Q9Y5K5 whole entry, looked up): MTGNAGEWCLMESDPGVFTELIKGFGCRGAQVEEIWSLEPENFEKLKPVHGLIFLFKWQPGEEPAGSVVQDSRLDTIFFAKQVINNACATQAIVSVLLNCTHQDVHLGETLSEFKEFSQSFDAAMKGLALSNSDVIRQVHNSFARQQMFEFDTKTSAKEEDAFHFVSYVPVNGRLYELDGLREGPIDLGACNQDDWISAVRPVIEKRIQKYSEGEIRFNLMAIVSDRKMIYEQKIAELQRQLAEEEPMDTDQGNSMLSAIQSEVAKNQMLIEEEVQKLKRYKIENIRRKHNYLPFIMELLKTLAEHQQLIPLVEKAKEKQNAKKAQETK
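system = Proteasome-associated human UCH37 deubiquitinase | amount = 0.15 nM proteasome as dispensed | medium = pH 7.4 Tris-HCl (50 mM) with ovalbumin, ATP-MgCl2, DTT | incubation = 30 min preincubation with enzyme, 25 min cleavage at room temperature | detection = AMC fluorescence 355/460 nm | read-out basis = percent inhibition | controls = no-proteasome and no-compound wells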
The depositor's hits bear a star; i = inactive; nt = no result given. An excerpt weighted towards active compounds, which were near 3.6% of everything screened.

SMILES | NadD block | SENP1 inh | NR3A LBD binder | ATG4B inhibitor | UCH37 inh
COc1ccccc1N(C(C)=O)c1nc(C)cc(C)c1C#N | -2.8 | 0.0 | 18.7* | -16.7 | 1.4
COc1cccc(C=NNC(=O)c2ccc([N+](=O)[O-])cc2Cl)c1O | nt | nt | nt | nt | -0.6
O=C(CSc1nc(-c2ccc(F)cc2)cs1)Nc1ccccn1 | 3.0 | -1.7 | 12.6* | 3.5 | 4.5
COc1ccc(-c2cc(=O)oc3cc(OC(C)C(=O)O)ccc23)cc1 (stereo not given) | -3.4 | -4.2 | 0.3 | -10.5 | -3.5
O=c1cc(-c2ccc(O)cc2)oc2ccc3ccccc3c12 | 5.3 | 24.6 | 24.5* | 2.0 | 2.8
N#Cc1cccnc1N1CCN(C(=O)c2cccc3c2C(=O)c2ccc(Cl)cc2S3(=O)=O)CC1 | 7.3 | 25.2 | -1.8 | -8.3 | 1.1
O=C(NN=Cc1ccc(OC(F)F)cc1)C1=COCCO1 | nt | nt | nt | nt | 2.2
O=C(CNc1cccc2ccccc12)NN=Cc1ccc([N+](=O)[O-])cc1 | nt | nt | nt | nt | 0.0
Brc1ccc(NN=C(N=Nc2nn[nH]n2)c2ccccc2)cc1 | nt | nt | nt | nt | 22.0*
COc1cccc(C=NNc2ncc(C(F)(F)F)cc2Cl)c1O | nt | nt | nt | nt | 0.6
CC(C)NC(=O)C1CCCN(S(=O)(=O)c2cccs2)C1 (stereo not given) | -4.3 | 3.7 | 10.8* | -9.3 | 3.4
COc1ccc2c(c1)-c1nc(N=Cc3ccccc3O)sc1CC2 | nt | nt | nt | nt | 2.2
COc1ccc(-n2nc3ccc(NS(C)(=O)=O)cc3n2)cc1Cl | -0.6 | -14.6 | 21.7* | -15.0 | -54.8
CCC(C(=O)O)n1c(C(F)(F)F)nc2ccccc21 (stereo not given) | -2.9 | 3.3 | 11.7* | 3.0 | 1.1
Cc1ccc(CN2CCN(N=Cc3cc([N+](=O)[O-])ccc3Cl)CC2)cc1 | nt | nt | nt | nt | 4.2
O=C(O)CCCN1C(=O)/C(=C/C=C/c2ccco2)SC1=S | 0.6 | 23.0 | -0.9 | 52.2* | 20.3*
Cc1cc(C)cc(NS(=O)(=O)c2ccc(NC(=S)NC(=O)c3ccc(Br)o3)cc2)c1 | 20.3 | -4.0 | 18.4* | 33.9 | 5.0
Cn1c(CNC(=O)CCNC(=O)c2ccccc2)cc(=O)n(C)c1=O | 1.1 | 0.7 | 0.2 | -4.3 | -1.2
Cn1c(CNC(=O)CCNC(=O)c2cccc(Cl)c2)cc(=O)n(C)c1=O | 1.9 | 2.5 | 12.5* | -3.8 | 0.7
Cc1cc(Nc2ccc([N+](=O)[O-])cc2)c2ccccc2n1 | -0.2 | -20.0 | -0.7 | 4.8 | 5.1
Cc1cccc2cc(/C=C3\N=C(c4ccccc4)OC3=O)c(N3CCOCC3)nc12 | 32.0* | -3.8 | -0.4 | -3.7 | -1.7
Cc1nnc(SCC(=O)N2CCC(Cc3ccccc3)CC2)n(N)c1=O | 2.9 | 1.0 | 11.3* | 4.2 | -2.3
CC(=NNc1ccc(F)cc1F)c1ccc(N2CCOCC2)cc1 | nt | nt | nt | nt | 5.1
CC(CC(=O)Nc1ccc([N+](=O)[O-])cc1)=NNC(=O)C1C2CCCCC21 (stereo not given) | nt | nt | nt | nt | 4.5
COc1ccccc1-c1csc(NC(=O)c2ccc(N3C(=O)CCC3=O)cc2)n1 | -2.8 | -0.5 | 34.0* | -15.0 | 3.0
SMILES | NadD block | SENP1 inh | NR3A LBD binder | ATG4B inhibitor | UCH37 inh
O=C(Nc1ccccc1-c1nc2ccccc2[nH]1)c1ccc(S(=O)(=O)N2CCCCC2)cc1 | -1.9 | 2.2 | 6.5 | -7.6 | -13.9
CCN(CCNc1ccc(Cl)cc1[N+](=O)[O-])C(=O)c1cc([N+](=O)[O-])c(N(C)C)cc1OC | 2.2 | 2.4 | 15.7* | -0.8 | 9.7
Oc1ccc(/C=N/Nc2nccnc2Cl)c(O)c1 | -0.2 | -1.3 | 17.6* | -9.8 | nt
CC(=O)Nc1cccc2c1Cc1ccccc1-2 | -1.3 | -1.0 | 35.6* | -6.0 | 2.6
O=C(Nc1ccc2c(c1)nc1n2CCN(C2CCCCC2)C1)c1ccco1 | 17.7 | -30.6 | -1.3 | 0.3 | -1.5
CCc1cc(CC)c(C=NNC(N)=O)c(CC)c1 | nt | nt | nt | nt | 4.1
O=C1C=CC(=O)c2c(O)c(N3CCN(CCOCCO)CC3)c(Br)c(O)c21 | 62.1* | 11.2 | -7.1 | 18.2 | nt
COCCCn1c(=NC(=O)c2ccccc2)c(C#N)cc2c(=O)n3cccc(C)c3nc21 | 6.6 | -34.0 | 4.6 | 1.0 | i
C/C(=N/Nc1nc(-c2ccccc2F)nc2ccccc12)c1ccccc1O | 2.7 | 73.9* | -4.7 | 6.9 | nt
Cc1ccc(C2=N/C(=C/N3CCOCC3)C(=O)O2)cc1 | -0.3 | 1.7 | -0.9 | -12.2 | 20.4*
CC(CCc1oc2ccc(Cl)cc2c1-c1ccc(C)o1)=NO | nt | nt | nt | nt | 0.7
CC(=O)Nc1ccc(OS(=O)(=O)c2ccc(C)cc2C)cc1 | -8.0 | 2.5 | 15.6* | 1.9 | 1.0
CC(C)CN1C(=S)SC(C)(C)C1n1oc(=O)n(-c2ccc(Cl)cc2)c1=O (stereo not given) | -5.6 | -0.5 | 10.7* | 8.5 | 3.5
CCOC(=O)c1cc(CC)sc1NC(=O)COC | -4.3 | -10.7 | -0.1 | -6.6 | -2.2
CCOc1ccc(C=NNC(=O)c2cc3ccccc3cc2OC)cc1 | nt | nt | nt | nt | -11.7
CC(=O)c1sc(N/N=C/c2cccc(O)c2)nc1C | 3.7 | -42.8 | 13.7* | -17.7 | nt
CNc1cc([N+](=O)[O-])ccc1N/C=C/C(=O)c1cccs1 | 1.8 | 16.8 | 1.4 | 3.0 | 6.2
CNc1cc([N+](=O)[O-])ccc1N/C=C/C(=O)c1ccc2c(c1)OCO2 | 12.9 | 27.2 | 12.8* | 6.9 | 6.3
COc1cc(/C=c2\sc3n(c2=O)CCCN=3)ccc1O | 8.2 | 26.2 | -2.8 | -12.5 | nt
Clc1ccc(-c2nc(C=NN3CCOCC3)c3ccccn23)cc1 | nt | nt | nt | nt | 4.9
O=C(CNS(=O)(=O)c1ccc(Br)s1)N1CCC(N2CCCCC2)CC1 | -1.8 | 1.5 | 12.5* | 7.4 | -0.2
Cc1ccc(NS(=O)(=O)c2ccc(NC(=O)CN(c3cc([N+](=O)[O-])ccc3C)S(C)(=O)=O)cc2)c(C)c1 | 13.7 | 4.1 | 13.0* | -5.2 | 2.7
COc1cc(C=NNC(=O)c2cccnc2)ccc1OC(=O)c1cccc(Br)c1 | nt | nt | nt | nt | -7.8
Cc1cc(C)n2nc(-c3sccc3-n3cccc3)cc2n1 | -5.1 | 1.1 | 11.4* | -3.2 | -3.9
C(=N\Nc1nc(Nc2ccccc2)nc(Nc2ccccc2)n1)/c1cccnc1 | 11.2 | 1.6 | 26.7* | 7.9 | nt
SMILES | NadD block | SENP1 inh | NR3A LBD binder | ATG4B inhibitor | UCH37 inh
O=C(NN=Cc1cn(-c2ccccc2)nc1-c1cccs1)c1ccccc1F | nt | nt | nt | nt | -1.4
N#CCn1cc(C=NNC(=O)c2cc3c(ccc4ccccc43)o2)c2ccccc21 | nt | nt | nt | nt | -99.0
O=C(N/N=C/c1ccccc1)c1cc(-c2ccc3c(c2)OCO3)n[nH]1 | 3.7 | 0.4 | 26.2* | -10.8 | nt
COc1cc(NC(=O)CSc2c3c(nc4ccccc24)CCC3)cc(OC)c1OC | -1.6 | 3.0 | 12.8* | 10.3 | 6.1
CCOc1cc(C=NNc2nnc(C)n2N)ccc1O | nt | nt | nt | nt | 5.8
Cc1ccc(OCC(=O)Sc2ccc(C)cc2)cc1 | -9.5 | 3.0 | 15.0* | -0.1 | 9.7
